Consider three molecules from PMC5161678 (Clinical cancer research : an official journal of the …, 2016).

Data set [1] has as its target T1, CSF-1R (Homo sapiens, UniProt P07333). The experiment in a line: CSF-1R phosphorylation sandwich ELISA in CSF-1 treated monocytes. Type of data set: cell-based. To be noted: recombinant CSF-1 10 ng/mL, 5 minutes, fedratinib 5 μM, pacritinib 1 μM. In general terms: ELISA stands for enzyme-linked immunosorbent assay.
For data set [2] the following is noted: in vivo; cited from earlier work.
A further data set has as its system CD5+CD19+ CLL B-cells. The experiment in a line: CLL B-cell viability by Annexin V/PI staining in NLC cocultures. Type of data set: cell-based, human. To be noted: for CLL viability: long-term NLC/CLL cocultures, ruxolitinib 5 μM, fedratinib 5 μM, pacritinib 1 μM.
The test system of data set [3] is CSF-1R. To be noted: CSF-1R in vitro; cited from earlier work.
A further data set has as its system nurse-like cells (NLC). The experiment in a line: NLC generation and survival in CLL patient PBMC cultures. The class given is cell-based, human. The conditions noted are these: pacritinib 1 μM; for NLC survival: CLL PBMC cultured 7–10 days, ruxolitinib 5 μM; for NLC survival / intact NLC by morphology: fedratinib 5 μM; for intact NLC by morphology: established NLC cultures treated for 24 hours. The essentials: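 PBMC from CLL patients not on therapy were plated at 3–5 × 10^6 cells/mL in RPMI with 10% FBS at 37°C, 5% CO2 for 7–10 days, then given test compound or DMSO vehicle. NLC were counted by morphology in five high-power fields or as high forward/side-scatter events by flow cytometry. Viability was read by annexin V/PI. For some cultures, CLL cells were gently removed before treatment.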

Data set [4] deals with monocyte-derived macrophages. The experiment in a line: monocyte and monocyte-derived macrophage viability. The class given is cell-based, human.
A further data set concerns ERK and AKT. The data set can be described thus: ERK and AKT phosphorylation in CSF-1 treated monocytes. The class given is cell-based, human. The conditions noted are these: pacritinib. The essentials:
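Healthy-donor monocytes were CD14 bead-selected from PBMC, cultured overnight, then stimulated 5 min with recombinant human CSF-1 (10 ng/mL) plus test compound or DMSO vehicle. Lysis buffer: Tris pH 7.5, EDTA, NaCl, NP-40, deoxycholate, SDS and protease/phosphatase inhibitors. SDS-PAGE on 5–12% gradient gels, PVDF transfer, 1 h milk block. Probed for total and pT308/pS473 AKT, and total and pT202/Y204 ERK1/2.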

Another data set relates to lymphoma. The conditions noted are these: cited from earlier work.
Data set [5] addresses T1, CSF-1R. The data set can be described thus: in vitro radiometric kinase assay. The class given is biochemical.

T1 sequence (P07333 20-972): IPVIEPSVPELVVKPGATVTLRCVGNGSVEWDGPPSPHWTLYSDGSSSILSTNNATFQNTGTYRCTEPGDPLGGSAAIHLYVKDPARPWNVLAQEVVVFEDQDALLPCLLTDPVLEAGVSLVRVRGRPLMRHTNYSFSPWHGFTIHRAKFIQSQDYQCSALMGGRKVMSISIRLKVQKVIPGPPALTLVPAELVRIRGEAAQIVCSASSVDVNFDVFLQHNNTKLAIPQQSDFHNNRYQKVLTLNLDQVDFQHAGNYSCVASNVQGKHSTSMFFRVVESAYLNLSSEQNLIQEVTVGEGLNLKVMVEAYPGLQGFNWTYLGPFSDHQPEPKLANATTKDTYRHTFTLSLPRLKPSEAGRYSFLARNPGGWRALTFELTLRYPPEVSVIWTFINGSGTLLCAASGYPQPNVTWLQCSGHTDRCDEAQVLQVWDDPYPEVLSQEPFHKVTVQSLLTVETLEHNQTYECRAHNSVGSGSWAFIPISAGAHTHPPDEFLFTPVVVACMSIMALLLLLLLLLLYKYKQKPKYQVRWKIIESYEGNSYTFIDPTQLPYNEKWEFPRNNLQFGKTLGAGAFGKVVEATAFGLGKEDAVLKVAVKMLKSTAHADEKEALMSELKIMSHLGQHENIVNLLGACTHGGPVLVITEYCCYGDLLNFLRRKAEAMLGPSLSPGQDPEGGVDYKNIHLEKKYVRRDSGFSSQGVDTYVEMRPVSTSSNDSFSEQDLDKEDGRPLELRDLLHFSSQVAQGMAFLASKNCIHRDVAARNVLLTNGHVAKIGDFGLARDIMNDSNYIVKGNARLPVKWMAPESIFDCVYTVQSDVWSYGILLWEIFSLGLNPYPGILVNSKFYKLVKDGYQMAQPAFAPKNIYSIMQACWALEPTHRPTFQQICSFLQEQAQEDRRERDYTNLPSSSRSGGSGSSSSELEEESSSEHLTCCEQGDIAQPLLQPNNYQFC

What is called IC50 is the concentration that inhibits the measured activity by half. In the case of `Cc1cnc(Nc2ccc(OCCN3CCCC3)cc2)nc1Nc1cccc(S(=O)(=O)NC(C)(C)C)c1` [fedratinib], the “total CSF-1R phosphorylation” value at CSF-1R [1] is “significantly reduced”. Further, the clinically achievable concentrations in data set [2] is 1 to 5 µM. In the data set with CD5+CD19+ CLL B-cells, the CLL viability result is recorded as “significantly reduced”. Further, the 50% inhibitory concentration (IC50) in the data set with CSF-1R [3] was more than 1000 nM. In the data set with nurse-like cells (NLC), the NLC survival result was “significant, and near total, loss”; the “intact NLC by morphology” value was “rarely observed”.
In the case of `C1=C/COCc2cc(ccc2OCCN2CCCC2)Nc2nccc(n2)-c2cccc(c2)COC/1` [pacritinib], the “total CSF-1R phosphorylation” value at CSF-1R [1] was “significantly reduced”. Also, the “monocyte and monocyte-derived macrophage viability” value in data set [4] (CSF-1-treated monocytes, clinically achievable concentrations) is given as “significantly impaired”. The “signs of apoptotic cell death” value in data set [4] (pacritinib-treated macrophages) was “caspase 3 activation, loss of mitochondrial membrane potential, and changes in cell morphology”. The “downstream phosphorylation of ERK and AKT” value in the data set with ERK and AKT was “significantly impaired”. In addition, the CLL viability entry in the data set with CD5+CD19+ CLL B-cells is given as “significantly reduced”. In the data set with CD5+CD19+ CLL B-cells (paired CLL samples, ibrutinib 1 uM or pacritinib 1 uM), the “induction of apoptosis in CLL samples” value is recorded as “significant increase”. Moreover, the tolerability entry with lymphoma (patients with lymphoma) was “well tolerated”. Moreover, the clinical activity entry in the data set on lymphoma (various NHL, including CLL) was “clinical activity”. Besides, in the data set on nurse-like cells (NLC), the NLC survival result was “significant, and near total, loss”; the “intact NLC by morphology” value is “rarely observed”. In addition, the “viable NLC by annexin V/PI staining” value in the data set on nurse-like cells (NLC) (CLL cells removed from established NLC cultures, 24 hours) was “viable NLC were no longer identified”. Also, the IC50 against CSF-1R [5] is less than 50 nM. For the same molecule, at CSF-1R [5] (CSF-1R), the “IC50 (in words)” value is listed as “low nanomolar range”.
For the molecule `N#CC[C@H](C1CCCC1)n1cc(-c2ncnc3[nH]ccc23)cn1` [ruxolitinib], in the data set with CSF-1R [3], the IC50 was approximately 1000 nM. Besides, the NLC survival result in the data set with nurse-like cells (NLC) is “modest”.
